Key:
Type in all cases: functional
P388 [1] = test: In vitro inhibition of P388 murine leukemia cell (R/ADR) growth; conditions: Mus musculus; for EC50: read-out: ED50 (the source's name)
Summary of the method: (§1)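 P388 murine leukemia cells (S/ADR) or multidrug-resistant P388/ADR subline (R/ADR), kept exponential in suspension in RPMI 1640 + 10% heat-inactivated FCS, 10 μM 2-mercaptoethanol, penicillin/streptomycin; seeded 10⁵ cells/mL, exposed to graded concentrations for 4 days. Density counted daily by Coulter counter; growth rate from linear regression of log density vs time, expressed as % of control; ED50 read from dose-effect curves.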

P388 [2] = test: In vitro inhibition of P388 murine leukemia cell (S/ADR) growth; conditions: Mus musculus; for EC50: read-out: ED50 (the source's name); summary of the method: as §1
Mus musculus = species on record: Mus musculus; test: Lethal dose against DBA/2 mice was determined.
[3] = T/C ratio with the optimal dose mg/Kg in parenthesis.
[4] = T/C ratio of the compound

Row | Compound | ED50 (P388 [1]) | ED50 (P388 [2]) | EC50 (P388 [1]) | EC50 (P388 [2]) | other results
1 | cis-Bis[[3-(anthraquinon-1-ylamino)hexyl]amide]dichloroplatinum | > 60 µM | > 60 µM | – | – | –
2 | NCCCCCCNc1cccc2c1C(=O)c1ccccc1C2=O | – | – | 45 µM | 45 µM | LD50 (Mus musculus): 133 mg/kg
3 | cis-Bis[[3-(anthraquinon-1-ylamino)hexyl]amide]diiodoplatinum | > 60 µM | > 60 µM | – | – | –
4 | cis-Bis[[3-(anthraquinon-1-ylamino)dodecyl]amide]dichloroplatinum | > 60 µM | 60 µM | – | – | –
5 | NCCCCNc1cccc2c1C(=O)c1ccccc1C2=O | – | – | 50 µM | 40 µM | LD50 (Mus musculus): 200 mg/kg
6 | [[2-[[2-(Anthraquinon-1-ylamino)ethyl]amino]ethyl]-amine-N,N']diiodoplatinum | 12 µM | 4.5 µM | – | – | –
7 | [[2-[[2-(Anthraquinon-1-ylamino)ethyl]amino]ethyl]-amine-N,N']dichloroplatinum | > 60 µM | 0.2 µM | – | – | LD50 (Mus musculus): > 28 mg/kg; T/C [3]: 126
8 | NCCNCCNc1cccc2c1C(=O)c1ccccc1C2=O | – | – | 8 µM | 4.5 µM | –
9 | cis-Bis[[3-(anthraquinon-1-ylamino)propyl]amide]diiodoplatinum | > 60 µM | 40 µM | – | – | –
10 | [[2-[[3-(Anthraquinon-1-ylamino)propyl]amino]ethyl]-amine-N,N']dichloroplatinum | > 60 µM | 0.45 µM | – | – | LD50 (Mus musculus): > 28 mg/kg; T/C [3]: 130
11 | cis-Bis[[3-(anthraquinon-1-ylamino)butyl]amide]diiodoplatinum | > 60 µM | 40 µM | – | – | –
12 | [[2-[[3-(Anthraquinon-1-yloxy)propyl]amino]ethyl]-amine-N,N']dichloroplatinum | 12 µM | 0.45 µM | – | – | LD50 (Mus musculus): > 28 mg/kg; T/C [3]: 120
13 | CISPLATIN | 1.4 µM | 0.19 µM | – | – | LD50 (Mus musculus): 6.6 mg/kg; T/C [4]: 134
14 | cis-Bis[[3-(anthraquinon-1-yloxy)propyl]amide]diiodoplatinum | > 10 µM | > 10 µM | – | – | –
15 | cis-Bis[[3-(anthraquinon-1-ylamino)butyl]amide]dichloroplatinum | > 60 µM | 8 µM | – | – | –
16 | cis-Bis[[3-(anthraquinon-1-ylamino)dodecyl]amide]diiodoplatinum | > 60 µM | 60 µM | – | – | –
17 | cis-Bis[[3-(anthraquinon-1-yloxy)propyl]amide]dichloroplatinum | > 10 µM | > 10 µM | – | – | –
18 | NCCCNc1cccc2c1C(=O)c1ccccc1C2=O | – | – | 45 µM | 20 µM | –
19 | NCCNCCOCCOc1cccc2c1C(=O)c1ccccc1C2=O | – | – | > 60 µM | 0.2 µM | –
20 | NCCNCCCOc1cccc2c1C(=O)c1ccccc1C2=O | – | – | 60 µM | 6 µM | –
21 | NCCCCCCCCCCCCNc1cccc2c1C(=O)c1ccccc1C2=O | – | – | 20 µM | 60 µM | –
22 | NCCNCCCNc1cccc2c1C(=O)c1ccccc1C2=O | – | – | 8 µM | 4.5 µM | –
23 | NCCNCCCCCCNc1cccc2c1C(=O)c1ccccc1C2=O | – | – | 8 µM | 4.5 µM | LD50 (Mus musculus): 200 mg/kg
24 | O=C1c2ccccc2C(=O)c2c(NCCCNCCNCCO)cccc21 | – | – | > 10 µM | 20 µM | –
25 | Pt(en)Cl2 | 20 µM | 6 µM | – | – | –
26 | [[2-[[6-(Anthraquinon-1-ylamino)hexyl]amino]ethyl]-amine-N,N']dichloroplatinum | > 60 µM | 45 µM | – | – | –
27 | NCCCOc1cccc2c1C(=O)c1ccccc1C2=O | – | – | > 10 µM | 10 µM | –
28 | [[2-[[3-(Anthraquinon-1-ylamino)propyl]amino]ethyl](2-hydroxyethyl)-amine-N,N']dichloroplatinum | > 60 µM | > 30 µM | – | – | –
